The source made the active and inactive calls. The calls are words filed in the database; no cut-off is given here.
tested on: Streptococcus pyogenes; assay: Inhibition of Streptococcus pyogenes IdeS assessed as blockade of enzyme-mediated degradation of human polyclonal immunoglobulin G by SDS-PAGE method
In short: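 IdeS expressed in E. coli and purified, diluted in PBS pH 7.4 (1 mg/mL), preincubated 30 min at room temperature in the dark with compound in DMSO (10 mg/mL stock, 100× excess). Human polyclonal IgG (1 mg/mL in PBS) then added, 1 h at 37 °C. Samples boiled in reducing SDS sample buffer (4% SDS, 5% 2-mercaptoethanol), cleavage read on 4–20% SDS–PAGE.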

Question: How did the Activity turn out when `Cc1ccc(S(=O)(=O)N[C@@H](CCCCNC(=O)OC(C)(C)C)COS(=O)(=O)c2ccc(C)cc2)cc1` was run?
Answer: inactive

Question: With `Cc1ccc(S(=O)(=O)N[C@H](COS(=O)(=O)c2ccc(C)cc2)Cc2ccccc2)cc1` as the compound, how does the Activity read?
Answer: inactive

Question: For `Cc1ccc(S(=O)(=O)N[C@@H](CCCCN)CN=[N+]=[N-])cc1`, which Activity is on record?
Answer: inactive

Question: Which Activity does the source give for `CCCC[C@@H](CO)NS(=O)(=O)c1ccc(C)cc1` here?
Answer: inactive

Question: Which Activity does the source give for `Cc1ccc(S(=O)(=O)N[C@H](CO)Cc2ccccc2)cc1` here?
Answer: inactive

Question: For `Cc1ccc(S(=O)(=O)N[C@@H](CCCCN)C(=O)CCl)cc1`, which Activity is on record?
Answer: Active

Question: For `CCCC[C@@H](CN=[N+]=[N-])NS(=O)(=O)c1ccc(C)cc1`, which Activity is on record?
Answer: Active

Question: How did the Activity turn out when `CCCC[C@@H](CC#N)NS(=O)(=O)c1ccc(C)cc1` was run?
Answer: Active

Question: How did the Activity turn out when `Cc1ccc(S(=O)(=O)N[C@H](CN=[N+]=[N-])Cc2ccccc2)cc1` was run?
Answer: Active

Question: With `Cc1ccc(S(=O)(=O)N[C@H](CC=O)CCCCNC(=O)OC(C)(C)C)cc1` as the compound, how does the Activity read?
Answer: Active

Question: With `Cc1ccc(S(=O)(=O)N[C@@H](CCCCNC(=O)OC(C)(C)C)CN=[N+]=[N-])cc1` as the compound, how does the Activity read?
Answer: inactive

Question: How did the Activity turn out when `CCCC[C@@H](CC=O)NS(=O)(=O)c1ccc(C)cc1` was run?
Answer: Active

Question: `Cc1ccc(S(=O)(=O)N2C[C@@H]2C(C)C)cc1` (stereo partly drawn) was tested. Which Activity did it give?
Answer: inactive

Question: For `CCCC[C@@H](COS(=O)(=O)c1ccc(C)cc1)NS(=O)(=O)c1ccc(C)cc1`, which Activity is on record?
Answer: inactive

Question: For `Cc1ccc(S(=O)(=O)N[C@H](COS(=O)(=O)c2ccc(C)cc2)C(C)C)cc1`, which Activity is on record?
Answer: inactive

Question: Which Activity does the source give for `Cc1ccc(S(=O)(=O)N[C@H](CN=[N+]=[N-])C(C)C)cc1` here?
Answer: Active

Question: With `Cc1ccc(S(=O)(=O)N[C@@H](Cc2ccccc2)C(=O)CCl)cc1` as the compound, how does the Activity read?
Answer: Active

Question: With `Cc1ccc(S(=O)(=O)NC(CC=O)C(C)C)cc1` (single isomer, unassigned) as the compound, how does the Activity read?
Answer: Active

Question: For `Cc1ccc(S(=O)(=O)N[C@H](CO)C(C)C)cc1`, which Activity is on record?
Answer: inactive

Question: Which Activity does the source give for `Cc1ccc(S(=O)(=O)N[C@H](CO)CCCCN)cc1` here?
Answer: inactive

Question: For `Cc1ccc(S(=O)(=O)N[C@H](CO)CCCCNC(=O)OC(C)(C)C)cc1`, which Activity is on record?
Answer: inactive

Question: For `Cc1ccc(S(=O)(=O)N[C@H](CC=O)Cc2ccccc2)cc1`, which Activity is on record?
Answer: Active

Question: `CCCC[C@H]1CN1S(=O)(=O)c1ccc(C)cc1` (stereo partly drawn) was tested. Which Activity did it give?
Answer: inactive

Source: ChEMBL document CHEMBL1138626, “Synthesis and biological evaluation of reversible inhibitors of IdeS, a bacterial cysteine protease and virulence determinant” (Bioorg Med Chem, 2009)
